Source: PubChem BioAssay
mIAP inh: inhibitors of mouse IAP, primary screen, biochemical, luminescence, uHTS; intestinal alkaline phosphatase [Mus musculus]; purified mouse IAP, CDP-Star luminescence, 30 min; inhibition, % at 10 µM; hit rate 0.2% among 330,000; AID 2806, 2010;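 active = inhibition of at least 40% at 10 µM in the primary screen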
bIAP act: bovine intestinal alkaline phosphatase activators, primary screen, biochemical, bovine IAP, CDP-star luminescence; alkaline phosphatase, intestinal [Bos taurus]; purified bovine IAP, 30 min; stronger effect = higher value; fold of DMSO-control signal, blank-subtracted; activation factor at 20 µM; hit rate 0.17% among 200,000;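 active = activation factor of 2 or more at 20 µM, a signal rise over negative controls twice the positive control's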
hIAP activ: human IAP activators, primary screen, biochemical, luminescence, uHTS. purified human IAP, CDP-Star luminescence, 30 min; stronger effect = higher value; 1 = vehicle-only enzyme, 0 = enzyme-free background. activation factor at 10 µM. AID 2524, 2010. Intestinal-type alkaline phosphatase (Homo sapiens), P09923. hit rate 0.16% among 330,000;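 active = activation factor of the enzyme at least 2-fold when tested at 20 µM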
Target sequence (P09923 whole entry, looked up): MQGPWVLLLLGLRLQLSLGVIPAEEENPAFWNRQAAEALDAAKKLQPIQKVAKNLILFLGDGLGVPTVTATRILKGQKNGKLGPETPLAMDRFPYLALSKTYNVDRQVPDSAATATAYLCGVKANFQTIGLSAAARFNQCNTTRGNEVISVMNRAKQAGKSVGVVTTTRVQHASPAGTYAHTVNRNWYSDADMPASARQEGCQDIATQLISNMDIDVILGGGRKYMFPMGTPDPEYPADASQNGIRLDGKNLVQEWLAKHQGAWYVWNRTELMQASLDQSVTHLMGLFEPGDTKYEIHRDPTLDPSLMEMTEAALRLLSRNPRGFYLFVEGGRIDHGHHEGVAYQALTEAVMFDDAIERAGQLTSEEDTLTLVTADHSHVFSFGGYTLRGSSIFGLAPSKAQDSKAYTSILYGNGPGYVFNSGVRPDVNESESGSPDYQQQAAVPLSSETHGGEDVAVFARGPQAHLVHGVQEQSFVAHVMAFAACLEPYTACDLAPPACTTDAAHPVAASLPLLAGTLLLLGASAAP
hIAP inh: human IAP inhibitors, primary screen, biochemical, luminescence, uHTS. Intestinal-type alkaline phosphatase (Homo sapiens), P09923. purified IAP, CDP-Star luminescence, 30 min. inhibition, % at 10 µM. hit rate 0.12% among 330,000. AID 2544, 2010;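 active = inhibition reaching a set limit with compound at 10 µM in the primary screen, cut at about 35% in these data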
mIAP activ: activators of mouse IAP, primary screen, biochemical, luminescence, uHTS; intestinal alkaline phosphatase [Mus musculus]; hit rate 0.24% among 330,000; muIAP, CDP-Star luminescence, 30 min; stronger effect = higher value; 1 = vehicle-only enzyme signal, 0 = enzyme-free wells; activation factor at 10 µM; AID 2805, 2010;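 active = activation factor of at least 2 at 20 µM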
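System: Mouse IAP enzyme | Also added: CDP-Star substrate | Dosing: Compounds dispensed in DMSO | Schedule: 30 min enzyme-substrate-compound incubation at room temperature | Technique: Chemiluminescence readout | Control set: DMSO-only wells and no-enzyme negative control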
bIAP inhibitor: bovine intestinal alkaline phosphatase inhibitors, primary screen, selectivity assay for TNAP inhibitor project, biochemical, bovine IAP, CDP-star luminescence | purified bovine IAP, 30 min | AID 1019, 2008 | alkaline phosphatase, intestinal [Bos taurus] | 190,000 tested, under 10 active | inhibition, % at 20 µM;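 active = over 50% inhibition of intestinal alkaline phosphatase at 20 µM in the single-dose screen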
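test system = bovine IAP enzyme | medium = DEA buffer 100 mM, pH 9.8, with MgCl2 1.0 mM, ZnCl2 0.02 mM | detection = luminescence | dosing = single compound dose of 20 µM, 2% DMSO final | incubation = 30 min reaction at room temperature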
Each line names hits and unclear results; the compound was inactive in the other large screens. Compounds with a hit are over-represented: about 0.72% of the library has one in this group of screens.

CC(C)(C)NC(=O)c1ccc2c(c1)C1C3CCC(C3)C1C(c1ccccc1)N2 (stereo unspecified)	none
CN(C(=O)COC(=O)c1ccc(=O)n(Cc2ccccc2)n1)c1ccccc1	none
CC(=O)Nc1nc(-c2cccs2)cs1	none
N#C/C(=C/c1ccc(N2CCCCC2)o1)C(=O)Nc1ccc(Cl)cc1	hIAP inh 38
Cc1ccc(O)c(-c2cc(C(=O)NCc3ccncc3)[nH]n2)c1	bIAP act 2.1
COc1ccc(C2CC(c3ccc(C(F)(F)F)cc3)=NN2c2ccc(S(N)(=O)=O)cc2)cc1 (stereo unspecified)	none (no result: bIAP act, hIAP activ, hIAP inh, bIAP inhibitor)
COc1cccc(N/N=C(\C#N)S(=O)(=O)C(C)(C)C)c1	none
Cc1onc(-c2ccccc2)c1NC(=O)Nc1ccc(OC(F)F)cc1	mIAP activ 2 (no result: bIAP act, bIAP inhibitor)
Cc1cc(C(=O)NCc2ccc(F)cc2)n(-c2ccccc2)n1	none (no result: bIAP act, bIAP inhibitor)
COc1ccc(NC(=O)NCCCCc2ccccc2)cc1OC	none (no result: bIAP act, bIAP inhibitor)
COc1ccc(N(CC(=O)NCc2ccccc2)C(=O)Cn2nnc(-c3ccccc3F)n2)cc1OC	none
Cc1ccc(N2C(=O)CS/C2=C(\C(Cl)=C(Cl)Cl)[N+](=O)[O-])cc1	mIAP inh 42
CN(CCN1CCOCC1)Cc1nc(-c2ccccc2)no1	none
O=C(Cc1ccc(Cl)cc1)Nc1cccc(S(=O)(=O)N2CCCCC2)c1	mIAP activ 2.1 (no result: bIAP act, bIAP inhibitor)
COCCCNc1nc2ccccc2nc1NS(=O)(=O)c1cccc(C)c1	none (no result: bIAP act, bIAP inhibitor)
COc1ccc(NC(=O)Nc2ccc3c(c2)C(=O)N([C@H](C)CO)C[C@H](C)[C@@H](CN(C)S(=O)(=O)c2ccc(OC)cc2)O3)cc1	mIAP activ 2.6 (no result: bIAP act, bIAP inhibitor)
COc1ccc(NC(=O)NCc2cccnc2)cc1	none (no result: bIAP act, bIAP inhibitor)
Cc1ccc(NC(=S)NCCSc2ccc(Cl)cc2)c(C)c1	none
COc1ccccc1CNc1ncc(-c2ccccc2)n1C	none (no result: bIAP act, bIAP inhibitor)
Cc1cccc(NC(=O)COC(=O)c2ccccc2-c2nc3ccccc3s2)c1C	bIAP act 5.2
C#CCOC(=O)Nc1ccc(OCC(F)(F)F)nc1	none (no result: bIAP act, bIAP inhibitor)
Cc1ccc(OC(F)F)c(NC(=O)Nc2cccc(C(F)(F)F)c2)c1	mIAP activ 2.1
O=C(CCc1nnc(-c2ccc3c(c2)OCO3)o1)NC(c1cccnc1)C(F)(F)F (stereo unspecified)	none
CN(CC(=O)Nc1ccc(Cl)c(C(F)(F)F)c1)C(=O)c1cccc2cccnc12	none (no result: bIAP act, bIAP inhibitor)
OC1CCC(NC(=S)Nc2ccc(SC(F)F)cc2)CC1 (stereo unspecified)	none
COc1ccc(NC(=O)Nc2ccc3c(c2)N(C)C(=O)CS3)cc1OC	mIAP activ 2.2
CCCCNC(=S)Nc1ccc(C(F)(F)F)cc1	mIAP activ 2.21
O=C(NC1CCN(C(=O)Nc2cccc(Cl)c2)CC1)C1CCCCC1	none (no result: bIAP act, bIAP inhibitor)
CCOC(=O)c1ccc(NC(=S)NCCc2ccccc2)cc1	none
S=C(NCc1cccs1)Nc1cc(Cl)cc(Cl)c1	mIAP activ 4 (no result: bIAP act, bIAP inhibitor)
S=C(NCCCc1ccccc1)Nc1ccccc1Cl	mIAP activ 2.6
COc1ccccc1[C@H]1C(c2cccc(C)c2)=NN(c2ccccc2)[C@@H]1CO	none (no result: bIAP act, hIAP activ, hIAP inh, bIAP inhibitor)
Cc1ccc(NC(=O)NCCN2CCCCC2)cc1C	none (no result: bIAP act, bIAP inhibitor)
Cc1ccccc1CSCC(=O)NCc1ccco1	bIAP act 2.2
Cc1oc(-c2cc(Cl)cc(Cl)c2)cc1C(=O)NCCc1ccccc1	mIAP activ 3.6
Cc1noc(C)c1COC(=O)c1ccc(-c2nc3ccccc3s2)s1	mIAP inh 42
CC(C)(C)NC(=O)C(c1ccc(F)cc1)N(Cc1ccccc1Cl)C(=O)c1ccn[nH]1 (stereo unspecified)	bIAP act 2.1
CCc1ccccc1NC(=S)NCCSc1ccc(Cl)cc1	mIAP activ 2 (no result: bIAP inhibitor)
O=C(NCc1ccc(Cl)cc1Cl)C1CCN(S(=O)(=O)c2ccc3c(c2)OCCCO3)CC1	mIAP activ 2.6
Cc1ccccc1Cn1nc(C)c(NC(=O)C2c3ccccc3Oc3ccccc32)c1C	mIAP activ 4.5
CCN(CC)c1ccc(S(=O)(=O)N2CCOCC2)cc1NC(=O)CN1C(=O)NC2(CCC(C)CC2)C1=O (stereo unspecified)	none (no result: bIAP act, bIAP inhibitor)
C[n+]1ccn(CC(=O)c2ccc(Cl)cc2)c1	bIAP act 2.5
CC(C)(C)OC(=O)[C@H](Cc1ccccc1)NC(=O)c1nc[nH]c1C(=O)N1CCN(C(=O)OC(C)(C)C)CC1	mIAP inh 41 (no result: bIAP act, bIAP inhibitor)
CCCCN(CC(=O)Nc1c(C)cccc1CC)C(=O)SCC	none
NC(=O)c1ccc(NC(=O)CSc2nnc(-c3ccc4c(c3)OCO4)o2)cc1	none (no result: bIAP act, bIAP inhibitor)
COc1cc2c(cc1OC)C(C(=O)Nc1ccc3c(c1)OCCO3)C1c3ccccc3CCN1C2=O (stereo unspecified)	bIAP act 2.5
CCC(=O)Nc1cccc(C2=NN(c3ccccc3)C(c3ccc(OC)cc3)C2)c1 (stereo unspecified)	mIAP activ 2.7 (no result: bIAP act, bIAP inhibitor)
O=C(COC(=O)c1ccco1)Nc1nnc(-c2ccccc2)o1	none (no result: bIAP act, bIAP inhibitor)
CN1C(=O)/C(=C/c2cn(CC(=O)N3CCCCC3)c3ccccc23)c2ccccc21	none
COc1cc(CNCc2ccccn2)ccc1OCC(N)=O	none
CCCC(=O)Nc1sc(Cc2ccccc2)c(C)c1C(N)=O	none
O=c1cc(-c2ccc(O)cc2)oc2c(C3OCC(O)C(O)C3O)c(O)c(C3OC(CO)C(O)C(O)C3O)c(O)c12 (stereo unspecified)	mIAP inh 43 (no result: bIAP act, bIAP inhibitor)
Cc1ccc(SCCNC(=S)Nc2cc(C)cc(C)c2)cc1	mIAP activ 3.3
Cn1nc(C(=O)NC2CCCCC2)c2ccccc2c1=O	none
Cc1cc(C(=O)OCC(=O)Nc2ccccc2[N+](=O)[O-])c2ccccc2n1	bIAP act 2.1
CC(=O)c1ccc(-c2ccc(/C=C(/Sc3n[nH]c(C)n3)C(=O)O)o2)cc1	none (no result: bIAP act, bIAP inhibitor)
CCOc1ccc(NC(=O)NC(C)c2ccc3c(c2)OCO3)cc1 (stereo unspecified)	none (no result: bIAP act, bIAP inhibitor)
Cc1cc(C)c(NC(=O)c2ccc(CN3CCc4ccccc4C3)cc2)c(C)c1	bIAP act 2.1
O=C(Nc1ccc(Cl)c(Cl)c1)O/N=C/c1ccncc1	mIAP activ 2.4
CCc1ccc(OCC(=O)N/N=C(\C)c2ccc(-n3ccnc3)cc2)cc1	bIAP act 2
COc1cccc(NC(=O)Nc2ccc3c(c2)N(C)C(=O)CS3)c1	mIAP activ 2.7
